Assay results published in ChEMBL document CHEMBL1255276, “Reliability of the WIDERYST susceptibility testing system for detection of in vitro antifungal resistance in yeasts” (2008).
≈ marks a conversion by molar mass, not a printed value.

How the values were obtained:
Type in all cases: functional
[1] = tested on: Pichia kudriavzevii; test: Antifungal activity against Candida krusei ATCC 6258 by AFST-EUCAST method
Summary of the method: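 AFST-EUCAST microdilution standard for fermentative yeasts (document 7.1). The medium was RPMI 1640 with 2% glucose in flat-bottomed plates, and the inoculum was 10^5 CFU/ml. Endpoints were read spectrophotometrically at 24 and 48 h. The MIC was the lowest concentration giving ≥90% growth reduction versus the drug-free control for AMB, or a 50% OD reduction for 5FC and azoles. Run as a quality-control strain in each set.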

[2] = tested on: Pichia kudriavzevii; test: Antifungal activity against Candida krusei ATCC 6258 by CLSI M27-A2 microdilution method
[3] = tested on: Pichia kudriavzevii; test: Antifungal activity against Candida krusei ATCC 6258 by WIDERYST method
[4] = tested on: Candida parapsilosis; test: Antifungal activity against Candida parapsilosis ATCC 22019 by AFST-EUCAST method; conditions: Lodderomyces parapsilosis
Summary of the method: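 Microdilution per AFST-EUCAST 7.1, with the strain run as a quality control in each set. RPMI 1640 plus 2% glucose, inoculum 10^5 CFU/ml, flat-bottomed plates. Read spectrophotometrically at 24 and 48 h. MIC endpoint is the lowest concentration giving ≥90% growth reduction versus the drug-free control for AMB, and 50% OD reduction for 5FC and azoles.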

[5] = tested on: Candida parapsilosis; test: Antifungal activity against Candida parapsilosis ATCC 22019 by CLSI M27-A2 microdilution method; conditions: Lodderomyces parapsilosis
[6] = tested on: Candida parapsilosis; test: Antifungal activity against Candida parapsilosis ATCC 22019 by WIDERYST method; conditions: Lodderomyces parapsilosis
Summary of the method: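 Commercial 96-well panels with lyophilized drugs, the strain serving as a quality control. Ranges: FLC and 5FC 128–0.06 µg/ml; AMB, ITC, VRC and KTC 8–0.004 µg/ml. Inoculum 1 x 10^5 to 5 x 10^5 CFU/ml, 35°C, 24 h, no CO2, plus 24 h if no growth. Video-image read; MIC is 90% (AMB) or 50% (others) growth reduction versus the positive control.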

In the case of `C[C@@H]1[C@H](O)[C@@H](C)/C=C/C=C/C=C/C=C/C=C/C=C/C=C/[C@H](O[C@@H]2O[C@H](C)[C@@H](O)[C@H](N)[C@@H]2O)C[C@@H]2O[C@](O)(C[C@@H](O)C[C@@H](O)[C@H](O)CC[C@@H](O)C[C@@H](O)CC(=O)O[C@H]1C)C[C@H](O)[C@H]2C(=O)O` [AMPHOTERICIN B], the MIC [1] is reported as 0.12 µg/mL (≈ 0.13 µM), the MIC [2] is reported as 0.5 µg/mL (≈ 0.541 µM) and the MIC [3] is reported as 0.12 µg/mL (≈ 0.13 µM). The MIC [4] was 0.12 µg/mL (≈ 0.13 µM), the MIC [5] was 0.25 µg/mL (≈ 0.271 µM) and the MIC [6] was 0.06 µg/mL (≈ 0.0649 µM).

With `OC(Cn1cncn1)(Cn1cncn1)c1ccc(F)cc1F` [FLUCONAZOLE] the MIC [1] was 8 µg/mL (≈ 26.1 µM), the MIC [2] was 16 µg/mL (≈ 52.2 µM) and the MIC [3] was 8 µg/mL (≈ 26.1 µM). The MIC [4] was 1 µg/mL (≈ 3.27 µM), the MIC [5] was 1 µg/mL (≈ 3.27 µM) and the MIC [6] was 0.5 µg/mL (≈ 1.63 µM).

Compound `Nc1nc(=O)[nH]cc1F` [FLUCYTOSINE] has an MIC [1] of 1 µg/mL (≈ 7.75 µM), an MIC [2] of 4 µg/mL (≈ 31 µM) and an MIC [3] of 2 µg/mL (≈ 15.5 µM). It also gave an MIC [4] of 0.12 µg/mL (≈ 0.93 µM), an MIC [5] of 0.12 µg/mL (≈ 0.93 µM) and an MIC [6] of 0.06 µg/mL (≈ 0.465 µM).

With `CCC(C)n1ncn(-c2ccc(N3CCN(c4ccc(OCC5COC(Cn6cncn6)(c6ccc(Cl)cc6Cl)O5)cc4)CC3)cc2)c1=O` (stereo unspecified) [ITRACONAZOLE] the MIC [1] was 0.06 µg/mL (≈ 0.085 µM), the MIC [2] was 0.12 µg/mL (≈ 0.17 µM) and the MIC [3] was 0.06 µg/mL (≈ 0.085 µM). The MIC [4] was 0.03 µg/mL (≈ 0.0425 µM), the MIC [5] was 0.12 µg/mL (≈ 0.17 µM) and the MIC [6] was 0.03 µg/mL (≈ 0.0425 µM).

In the case of `CC(=O)N1CCN(c2ccc(OCC3COC(Cn4ccnc4)(c4ccc(Cl)cc4Cl)O3)cc2)CC1` (stereo unspecified) [KETOCONAZOLE], the MIC [1] is reported as 0.06 µg/mL (≈ 0.113 µM), the MIC [2] is reported as 0.12 µg/mL (≈ 0.226 µM) and the MIC [3] is reported as 0.12 µg/mL (≈ 0.226 µM). For the same compound, the MIC [4] was 0.01 µg/mL (≈ 0.0188 µM), the MIC [5] was 0.03 µg/mL (≈ 0.0565 µM) and the MIC [6] was 0.01 µg/mL (≈ 0.0188 µM).

Compound `C[C@@H](c1ncncc1F)[C@](O)(Cn1cncn1)c1ccc(F)cc1F` [VORICONAZOLE] has an MIC [1] of 0.06 µg/mL (≈ 0.172 µM), an MIC [2] of 0.06 µg/mL (≈ 0.172 µM) and an MIC [3] of 0.06 µg/mL (≈ 0.172 µM). For the same compound, the MIC [4] was 0.03 µg/mL (≈ 0.0859 µM), the MIC [5] was 0.03 µg/mL (≈ 0.0859 µM) and the MIC [6] was 0.01 µg/mL (≈ 0.0286 µM).
